Assay outcomes: PubChem BioAssay, Johns Hopkins Ion Channel Center
KCNK3 inh = human KCNK3 channel inhibition, primary screen; O14649; 340,000 tested, 0.84% active; B-score at 10 µM; CHO-KCNK3 thallium flux, FluxOR fluorescence; active compounds read low;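 active = B-score under library mean minus 4 SD, starting fluorescence ratio at most library mean plus 5 SD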;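 also: more negative B-score means stronger inhibition of thallium flux through KCNK3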
KCNK9 block = human KCNK9 channel inhibition. Q9NPC2. HEK293 KCNK9, FluxOR thallium flux fluorescence; active compounds read low. 310,000 tested, 1.2% active. AID 488922. B-score at 10 µM;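 active = ratio B-score over 3 SD below the library mean, with starting fluorescence within 5 SD of its mean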;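 also: negative B-score means less thallium flux so channel inhibition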
hERG protect = shields human hERG channel from block by proarrhythmic agents. CHO-hERG, FluxOR thallium flux, dofetilide IC70 present. activation (rescue from dofetilide block), less the hit threshold, % at 10 µM. 310,000 tested, 0.51% active. Q12809;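 active = activation above the mean of controls blocked by dofetilide plus 5 SD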;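 also: thallium influx through hERG after potassium depolarization seen as dye fluorescence rise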
Target sequence (Q12809 whole entry, looked up): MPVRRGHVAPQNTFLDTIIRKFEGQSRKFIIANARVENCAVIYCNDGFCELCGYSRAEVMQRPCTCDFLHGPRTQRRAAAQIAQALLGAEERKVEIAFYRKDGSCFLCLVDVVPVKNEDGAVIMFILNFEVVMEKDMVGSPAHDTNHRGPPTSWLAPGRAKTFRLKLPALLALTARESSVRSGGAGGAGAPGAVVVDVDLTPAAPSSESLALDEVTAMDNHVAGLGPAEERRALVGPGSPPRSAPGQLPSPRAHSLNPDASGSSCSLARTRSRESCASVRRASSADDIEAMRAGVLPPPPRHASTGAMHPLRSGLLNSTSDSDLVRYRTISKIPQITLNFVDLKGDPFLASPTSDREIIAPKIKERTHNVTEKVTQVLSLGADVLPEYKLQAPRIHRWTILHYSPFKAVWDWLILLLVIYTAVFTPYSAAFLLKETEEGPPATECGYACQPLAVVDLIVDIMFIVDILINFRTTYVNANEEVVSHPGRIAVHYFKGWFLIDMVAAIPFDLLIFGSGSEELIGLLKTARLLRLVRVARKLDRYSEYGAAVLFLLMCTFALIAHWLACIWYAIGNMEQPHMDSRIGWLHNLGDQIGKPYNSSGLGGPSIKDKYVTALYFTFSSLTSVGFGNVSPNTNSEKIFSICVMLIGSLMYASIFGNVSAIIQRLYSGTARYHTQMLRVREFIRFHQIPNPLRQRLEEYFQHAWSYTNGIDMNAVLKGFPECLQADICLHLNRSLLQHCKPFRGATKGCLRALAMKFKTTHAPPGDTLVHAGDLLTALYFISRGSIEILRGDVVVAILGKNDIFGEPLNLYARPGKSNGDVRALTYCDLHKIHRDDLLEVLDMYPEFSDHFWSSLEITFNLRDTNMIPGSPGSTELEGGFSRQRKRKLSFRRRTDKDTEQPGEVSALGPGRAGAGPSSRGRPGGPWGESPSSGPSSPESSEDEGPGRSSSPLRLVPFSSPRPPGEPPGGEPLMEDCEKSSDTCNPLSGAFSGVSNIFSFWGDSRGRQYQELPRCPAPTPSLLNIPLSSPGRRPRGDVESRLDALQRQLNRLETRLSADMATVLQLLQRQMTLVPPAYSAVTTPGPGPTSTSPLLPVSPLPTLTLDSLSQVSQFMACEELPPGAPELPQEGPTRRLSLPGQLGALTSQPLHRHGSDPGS
KCNQ1 pot = potentiators or activators of human KCNQ1 potassium channel | B-score at 10 µM | CHO-K1 KCNQ1, thallium flux FluxOR fluorescence; active compounds read high | P51787 | 310,000 tested, 0.35% active;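 active = fluorescence ratio B-score, a plate-corrected score, at least three library SD, with initial intensity B-score within 5 SD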
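Assay system: CHO-K1 cells stably expressing KCNQ1; Medium: assay buffer with matched DMSO; Also added: K+/Tl+ depolarizing stimulus; Dosing: single dose; Timing: dye 90 min, compound 20 min, room temperature; Measured by: kinetic FluxOR thallium fluorescence, 10-s 1-Hz baseline, 110-s post-stimulus read; Read-out: peak-minus-minimum fluorescence over initial fluorescence, negative-control normalized, B-scored.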
KCNQ1 block = human KCNQ1 channel inhibition; P51787; B-score at 10 µM; CHO-K1 KCNQ1, FluxOR thallium flux fluorescence; active compounds read high; 310,000 tested, 1.3% active; AID 2642;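 active = compounds whose thallium flux B-score, printed positive for inhibition, exceeds three library SD while starting fluorescence stays within three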;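 also: channel opened by potassium depolarization with thallium stimulus after 20 min compound exposure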
KCNK9 inh conf = confirmation of human KCNK9 potassium channel inhibitors | inhibition, % at 10 µM | 4,900 tested, 43% active | HEK293 KCNK9 cells, FluxOR thallium flux fluorescence | AID 492992 | shares compounds with KCNK9 block;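 active = thallium signal inhibited by more than 5 SD of the compound-free buffer control wells, on both duplicate plates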;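 also: 0% = assay buffer control wells without compound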
Kir21 sel = tests whether KCNK9 modulators also affect mouse Kir2.1 | shares compounds with KCNK9 block | Kir2.1 cells, FluxOR thallium flux fluorescence | inhibition, % at 10 µM | 4,900 tested, 4% active;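 active = thallium signal drop more than 5 SD beyond the mean of the no-compound control wells, seen in both duplicate plates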;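 also: signal is fluorescence rise after thallium addition divided by baseline fluorescence; plate controls were assay buffer only for no effect and full block by chlorpromazine control for full effect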
KCNK9 uninduced = second counter-screen for KCNK9 modulators: effect in non-induced cells. AID 492997. 4,900 tested, 40% active. non-induced KCNK9-HEK293, FluxOR thallium flux. inhibition, % at 10 µM. shares compounds with KCNK9 block;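 active = thallium signal drop beyond 5 SD of the untreated control mean, on both duplicate plates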;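 also: plate controls were buffer only IC0 wells for no effect and SID17386958 at its maximal inhibitory level for full effect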
An asterisk follows results filed as active; i = inactive; x = no result given. Sampled rows, rich in hits. Any-hit rate of the full collection: about 3.1%.

SMILES	KCNK3 inh	KCNK9 block	hERG protect	KCNQ1 pot	KCNQ1 block	KCNK9 inh conf	Kir21 sel	KCNK9 uninduced
Cc1cc(C)n(-c2nc(NCCC(C)C)c3c4c(sc3n2)COC(C)(C)C4)n1	i	-12.2*	-13.1	i	i	58.5%*	i	32.5%*
Cc1cc(C)c(C(=O)C2OC(=O)C(C)(C)C(=O)C2(C)C)c(C)c1 (stereo unspecified)	i	i	-10.7	i	i	i	i	i
CS(=O)(=O)N(CC(=O)N1CCC(C(N)=O)CC1)Cc1ccc(Cl)c(Cl)c1	i	i	-3.0	i	i	x	x	x
O=C(NCc1ccc(F)cc1)c1cc(-c2ccncc2)nc2ccccc12	i	i	-24.4	i	i	x	x	x
CC1=NCCN1S(=O)(=O)c1c(C(C)C)cc(C(C)C)cc1C(C)C	i	-8.32*	-9.8	i	i	i	i	i
CC(=O)OC1CCC2C3CCc4cc(O)ccc4C3CCC12C (stereo unspecified)	i	x	x	x	x	x	x	x
O=C(O)c1c[nH]c2c([N+](=O)[O-])cccc2c1=O	i	x	x	x	x	x	x	x
COc1cccc([C@@H]2Oc3ccc(OC)cc3C(=O)[C@H]2OC(=O)N[C@H](C)C2CCCCC2)c1	x	-8.72*	-5.7	i	i	49.0%*	i	42.5%*
CCOc1ccc(Oc2ccc(C(F)(F)F)cc2N)cc1	i	i	-11.0	i	i	x	x	x
Cc1c(Cl)cccc1NC(=O)COC(=O)c1c2c(nc3ccccc13)CCN(Cc1ccccc1)C2	i	-12.5*	-9.5	i	i	60.5%*	i	32.0%*
CC(C)(C)n1nnnc1C(c1ccncc1)N(Cc1ccccc1)Cc1ccco1 (stereo unspecified)	i	i	-12.6	i	i	x	x	x
CC(NC(=O)CSCc1ccccc1Br)c1ccccc1 (stereo unspecified)	i	i	-20.5	i	i	i	i	i
Cc1cc(OCC(=O)OCC(=O)Nc2ccc(Cl)cn2)ccc1Cl	i	x	x	x	x	x	x	x
COc1ccc(CCNC(=O)CCc2ccc(OC)cc2)cc1	i	i	0.7	i	i	x	x	x
COc1cccc(NC(=O)COC(=O)C2=NN(c3ccccc3)C(=O)CC2)c1	i	x	x	x	x	x	x	x
CCOC(=O)c1c(NC(=O)CSc2nnc(Cc3ccccc3)o2)sc(C)c1C	i	i	-5.8	i	i	i	i	i
CCOC(=O)c1cccnc1SCC(=O)N(CC)c1cccc(C)c1	i	i	-14.8	i	i	i	i	i
CCCNC(=O)OC[C@H]1O[C@H](CCO/N=C/[C@@H](OC)[C@H](C)/C=C/CC(=O)OC)C=C[C@@H]1Oc1ccc(OC)cc1	x	i	-3.7	i	i	i	i	i
CCOC(=O)c1ccccc1NC(=O)COC(=O)CN1C(=O)C2CC=CCC2C1=O (stereo unspecified)	i	i	-15.3	i	i	x	x	x
CC1CC(C)CN(S(=O)(=O)c2ccc3c(c2)CC(C)N3C(=O)C2CC2)C1 (stereo unspecified)	i	i	-9.3	i	i	i	i	i
COc1ccccc1C(=O)N/N=C/C(C)=C/c1ccccc1	i	-10.3*	-5.5	i	i	47.5%*	i	30.0%*
CCC(=O)Nc1ccccc1Oc1ccccc1	i	i	-0.1	i	i	x	x	x
COc1cc(/C=N/Nc2nc(Nc3ccccc3)nc(-n3nc(C)cc3C)n2)cc(OC)c1OC	i	-9.42*	-30.7	i	8*	46.0%*	i	i
Cc1cc(C)cc(NC(=O)CN2CCC(C(=O)c3ccccc3)CC2)c1	i	i	-8.9	i	i	x	x	x
O=C(c1cccc(S(=O)(=O)N2CCc3ccccc32)c1)N1CCN(c2ccccn2)CC1	i	-10.1*	-23.7	i	i	36.0%*	i	i
SMILES	KCNK3 inh	KCNK9 block	hERG protect	KCNQ1 pot	KCNQ1 block	KCNK9 inh conf	Kir21 sel	KCNK9 uninduced
CCOc1cccc(CN2CCN(c3cccc(C(F)(F)F)c3)CC2)c1O	i	i	-17.5	i	i	i	i	i
CCN(CC)CCN1C(=O)c2oc3ccccc3c(=O)c2C1c1ccccc1 (stereo unspecified)	i	i	-12.4	i	i	x	x	x
COc1ccc(CCNC(=O)C(=O)NCC2OCCN2C(=O)c2ccc(Cl)cc2)cc1OC (stereo unspecified)	i	i	-5.4	i	i	x	x	x
O=C1/C(=C/c2cccc(O)c2)SC(=S)N1CC1CCCO1 (stereo unspecified)	i	i	-5.2	i	i	x	x	x
COc1ccc(-n2c(C)nn(CCOc3ccccc3)c2=O)cc1	i	i	-4.8	i	i	x	x	x
CCN(C(=O)c1ccc2c(Cl)c3c(nc2c1)CCC3)c1ccc(C)c(C)c1	i	i	-16.0	i	i	i	i	i
O=C(Nc1nccs1)c1c(O)c2c([nH]c1=O)CCCC2	i	i	-4.1	i	i	x	x	x
CC1CN(S(=O)(=O)c2cc(C(=O)NCCCN3CCCC3=O)ccc2Cl)CC(C)O1 (stereo unspecified)	i	x	x	x	x	x	x	x
CSc1nnc(Cc2sc(-c3ccccc3)nc2-c2ccccc2)o1	i	-8.1*	-7.6	i	i	i	i	25.0%*
O=C(CCNC(=O)c1ccco1)Nc1ccc(Cl)c(C(F)(F)F)c1	i	i	-5.2	i	i	x	x	x
COc1ccccc1C/C(N)=N/OC(=O)COc1ccccc1C	i	i	-8.7	i	i	i	i	i
CC[C@]12C(=O)N(C)C[C@H]([C@@H]3C(=O)N(Cc4ccccc4)C(=O)[C@@H]31)N2C(=O)c1ccc(F)cc1	i	x	x	x	x	x	x	x
COc1cc(N2CCCC2)c(OC)cc1/C=C(/C#N)c1cccc(F)c1	-10.5*	-12.4*	-20.4	i	7*	61.0%*	35.0%*	50.0%*
COc1ccc(CN=Cc2c(C(F)(F)F)[nH][nH]c2=O)cc1	i	-11.4*	-9.7	i	i	27.0%*	i	i
O=C(Nc1cccn(Cc2c(Cl)cccc2Cl)c1=O)c1c(Cl)cccc1Cl	i	-10.2*	-12.7	i	i	54.5%*	i	i
O=C(NNC(=O)c1ccccc1O)c1cccc(Br)c1	i	i	-19.8	i	i	x	x	x
